# Test results published in publication PMC7036014 (Molecular cell, 2019).
# Changes are numbered by the printed parent chain.
# Columns and labels:
# SIRT1 [1] = target: T1, SIRT1 (Homo sapiens, UniProt Q96EB6); test: HPLC-MS/MS SIRT1 deacetylation assay with acetylated peptide substrates; type: biochemical; details: for activation of SIRT1 towards mutant p53 peptide (p53-W): 250 nM 18:1, 10 μM resveratrol, 1 μM SRT1720; for allosteric activation of SIRT1 towards wild-type p53 peptide: p53 peptide lacking hydrophobic residue at +1 or +6
# T1 sequence (Q96EB6 1-747): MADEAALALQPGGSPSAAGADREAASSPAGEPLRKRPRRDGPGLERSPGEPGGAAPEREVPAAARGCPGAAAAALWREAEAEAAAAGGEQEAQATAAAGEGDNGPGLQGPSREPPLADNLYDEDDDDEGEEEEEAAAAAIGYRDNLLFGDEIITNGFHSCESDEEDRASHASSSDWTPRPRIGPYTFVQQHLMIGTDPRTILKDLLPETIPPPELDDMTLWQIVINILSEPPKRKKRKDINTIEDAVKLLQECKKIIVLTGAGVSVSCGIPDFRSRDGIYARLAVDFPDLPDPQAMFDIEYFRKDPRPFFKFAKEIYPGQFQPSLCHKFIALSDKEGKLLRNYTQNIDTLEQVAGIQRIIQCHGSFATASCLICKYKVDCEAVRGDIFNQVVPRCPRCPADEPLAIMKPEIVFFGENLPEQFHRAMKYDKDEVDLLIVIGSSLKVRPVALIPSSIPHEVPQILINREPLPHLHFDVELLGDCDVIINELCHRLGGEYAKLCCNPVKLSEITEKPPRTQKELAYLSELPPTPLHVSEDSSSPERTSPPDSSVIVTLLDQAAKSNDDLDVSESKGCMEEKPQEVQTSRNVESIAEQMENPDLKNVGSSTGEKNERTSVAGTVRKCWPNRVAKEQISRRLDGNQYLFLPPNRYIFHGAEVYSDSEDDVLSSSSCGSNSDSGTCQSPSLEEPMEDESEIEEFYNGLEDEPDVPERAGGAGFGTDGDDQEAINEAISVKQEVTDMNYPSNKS
# Summary of the method: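 Recombinant SIRT1 (1 μM, E. coli-expressed) incubated with acetylated peptide (0–250 μM) plus fatty acid in 25 mM Tris, pH 8.0, 50 mM NaCl, 1 mM DTT, 1 mM NAD+ for 60 min at 37°C. Deacetylation quantified by HPLC-MS/MS with positive-mode electrospray. Km, Vmax and kcat obtained from Lineweaver-Burk plots.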
# SIRT1 [2] = target: T1, SIRT1; test: Intrinsic tryptophan fluorescence quenching binding assay, SIRT1; details: for Kd, SIRT1: tryptophan quenching
# SIRT1 [3] = target: T1, SIRT1; test: 1,8-ANS displacement assay, SIRT1; type: binding; details: for Ki, SIRT1: displacement of 1,8-ANS
# SIRT1 [4] = target: T1, SIRT1; test: Circular dichroic analysis of SIRT1 secondary structure with ligand; details: for α-helical content of SIRT1: with ligand, 23% without ligand; for shape of the CD spectrum of SIRT1: addition of ligand
# [5] = target: T2, recombinant full-length murine PLIN5 (Mus musculus, UniProt Q8BVZ1); test: Intrinsic tryptophan fluorescence quenching binding assay, PLIN5; details: for binding curve, PLIN5: tryptophan fluorescence
# T2 sequence (Q8BVZ1 1-463): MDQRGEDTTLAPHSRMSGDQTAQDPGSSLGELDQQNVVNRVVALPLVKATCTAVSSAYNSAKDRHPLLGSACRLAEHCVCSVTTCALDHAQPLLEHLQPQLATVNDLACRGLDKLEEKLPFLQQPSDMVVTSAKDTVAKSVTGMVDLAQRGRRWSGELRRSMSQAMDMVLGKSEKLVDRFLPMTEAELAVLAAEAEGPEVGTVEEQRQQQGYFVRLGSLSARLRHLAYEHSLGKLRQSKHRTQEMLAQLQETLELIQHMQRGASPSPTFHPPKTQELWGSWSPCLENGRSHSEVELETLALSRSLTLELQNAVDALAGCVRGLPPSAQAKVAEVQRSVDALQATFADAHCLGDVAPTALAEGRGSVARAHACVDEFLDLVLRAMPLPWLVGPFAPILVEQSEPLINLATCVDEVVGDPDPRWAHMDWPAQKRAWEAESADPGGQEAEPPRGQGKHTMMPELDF
# Summary of the method: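 Protein at 150 nM in 10 mM NaH2PO4, pH 7.5, titrated with ethanolic fatty acid. Excitation 295 nm, emission scanned 300–400 nm. Signal corrected for buffer-plus-ligand background. ΔF (F0−F) plotted against ligand to give a saturation curve. Kd taken from linear regression of the double-reciprocal transform. PLIN5: untagged full-length murine recombinant protein, n=4.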
# PLIN5-pM (S155E) = target: T3, PLIN5-pM (S155E) (Mus musculus, UniProt Q8BVZ1, S155E); test: Tryptophan fluorescence quenching binding assay, PLIN5-pM; parameters: species or system murine; details: for increase in binding affinity of PLIN5-pM: PLIN5-pM vs comparator
# T3 sequence (Q8BVZ1 1-463 S155E): T2 sequence (Q8BVZ1 1-463) with S155E
# PLIN5 = target: T4, PLIN5 (Mus musculus, UniProt Q8BVZ1); test: 1,8-ANS displacement assay, PLIN5; type: binding, murine
# T4 sequence (Q8BVZ1 1-463): T2 sequence (Q8BVZ1 1-463)
# Summary of the method: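 Untagged recombinant PLIN5 (His-MBP tag removed by TEV protease) at 1 μM with 500 nM 1,8-ANS in 50 mM sodium phosphate, pH 7.5, 25°C. Competitor lipids added in increasing amounts, each mixed 60 s before reading fluorescence. I50 taken from the normalized displacement curve. Ki = I50/(1+[L]/KD), using the ANS KD from a Scatchard analysis of a protein titration.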
# PLIN5-pM = target: T5, PLIN5-pM (Mus musculus, UniProt Q8BVZ1, S155E); test: Circular dichroic analysis of PLIN5-pM with ligand; parameters: species or system murine; details: addition of ligand
# T5 sequence (Q8BVZ1 1-463 S155E): T2 sequence (Q8BVZ1 1-463) with S155E
# Summary of the method: (§1)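 Far-UV CD spectra of the PLIN5 phospho-mutants in 10 mM NaH2PO4, pH 7.5, with 10 mM NaCl, with and without ligand. Run at 25°C in a 1 mm path cuvette. Ligand incubated 2–5 min before each scan. Each spectrum is the average of ten scans, repeated in triplicate.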
# PLIN5-pD = target: T6, PLIN5-pD (Mus musculus, UniProt Q8BVZ1, S155A); test: Circular dichroic analysis of PLIN5-pD with ligand; parameters: species or system murine; details: addition of ligand
# T6 sequence (Q8BVZ1 1-463 S155A): T2 sequence (Q8BVZ1 1-463) with S155A
# Summary of the method: as §1
# [6] = system: PGC-1α activity, primary hepatocytes; test: PGC-1α luciferase reporter assay in primary hepatocytes; type: cell-based, mouse; details: hepatocytes preloaded with fatty acid
# PGC-1α activity, MEFs = test: PGC-1α luciferase reporter assay in MEFs; type: cell-based, mouse; details: for activation of PGC-1α in Sirt1 knockout cells rescued with GFP tagged human Sirt1: Sirt1 knockout MEFs + human Sirt1; for PGC-1α activity with cAMP, individual fatty acid loading: vs non-loaded or 18:0/16:0 loaded cells
# [7] = system: PGC-1α activity, mouse L-cells; test: PGC-1α luciferase reporter assay in L-cells; type: cell-based; details: Plin5 knockout L-cells
# [8] = system: cellular cAMP levels, MEF cells; test: cAMP-Glo Assay in MEF cells; type: cell-based, mouse; details: 6 hrs 500 μM 18:1, no Iso/IBMX
# Summary of the method: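 MEFs in DMEM/10% FBS given 2% fatty-acid-free BSA or 500 μM 18:1–BSA complex for 6 or 16 h. Then washed and switched to serum-free DMEM with DMSO or 20 μM isoproterenol/500 μM IBMX for 20 min. cAMP-Glo steps at room temperature: lysis 15 min, detection solution 20 min, Kinase-Glo 10 min. n=12–16.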
# [9] = acetylated FOXO3a peptide substrate
# [10] = acetylated PGC-1α peptide substrate
# [11] = fixed amounts of PGC-1α, FOXO3a and H3 peptides, 150 or 600 nM 18:1
smiles,measurement,setting,value
"CCCCCCCC/C=C\CCCCCCCC(=O)O [18:1, oleic acid]",effect on Km and catalytic efficiency on co-addition with resveratrol,"SIRT1 [1]; PGC-1α peptide, co-addition of 18:1 and resveratrol vs single compound",not additive
same,Km of SIRT1 towards the FOXO3a peptide,SIRT1 [1]; [9],reduced
same,SIRT1 catalytic efficiency towards the FOXO3a peptide,SIRT1 [1]; [9],increased
same,Km of SIRT1 towards the PGC-1α peptide,SIRT1 [1]; [10],lowering
same,SIRT1 catalytic efficiency (Kcat/Km) towards the PGC-1α peptide,SIRT1 [1]; [10],increase
same,enzyme velocity,SIRT1 [1]; [10],without a significant change
same,"deacetylase activity towards FOXO3a and PGC-1α peptides, competition assay",SIRT1 [1]; [11],increased
same,"deacetylase activity towards H3, competition assay",SIRT1 [1]; [11],decreased
same,activation of SIRT1 towards mutant p53 peptide (p53-W),SIRT1 [1],activated
same,allosteric activation of SIRT1 towards wild-type p53 peptide,SIRT1 [1],did not respond
same,Kd,SIRT1 [2],0.081 ± 0.009 µM
same,Ki,SIRT1 [3],5.6 ± 0.12 µM
same,α-helical content of SIRT1,SIRT1 [4],28.6%
same,Kd,[5],0.089 ± 0.002 µM
same,"binding curve, PLIN5",[5],Saturable binding curves
same,Kd,PLIN5-pM (S155E),0.036 ± 0.008 µM
same,increase in binding affinity of PLIN5-pM,PLIN5-pM (S155E),2.4 fold
same,Ki,PLIN5,4 ± 0.13 µM
same,shape of the CD spectrum of PLIN5-pM,PLIN5-pM,robustly altered
same,CD spectrum changes of PLIN5-pD,PLIN5-pD,more subtle changes
same,PGC-1α activity response to cAMP and protein overexpression,[6],further enhanced
same,"basal PGC-1α activity, acute exposure","PGC-1α activity, MEFs; 6 hrs, 500 μM 18:1",increased
same,requirement of PKA-stimulated lipolysis for activation of PGC-1α,"PGC-1α activity, MEFs; PKA or ATGL inhibitors",required
same,regulation of PGC-1α activity in MEFs lacking Sirt1,"PGC-1α activity, MEFs; Sirt1 knockout MEFs",SIRT1 was required
same,activation of PGC-1α in Sirt1 knockout cells rescued with GFP tagged human Sirt1,"PGC-1α activity, MEFs",restored
same,PGC-1α activity upon stimulation of β-adrenergic signaling,"PGC-1α activity, MEFs; acute and overnight loading vs non-loaded cells, isoproterenol/IBMX",enhanced
same,"PGC-1α activity with cAMP, individual fatty acid loading","PGC-1α activity, MEFs",synergized with cAMP
same,regulation of PGC-1α activity in L-Cells lacking Plin5,[7],PLIN5 was required
same,"cellular cAMP levels, acute exposure",[8],increased
"O=C(Nc1ccccc1-c1cn2c(CN3CCNCC3)csc2n1)c1cnc2ccccc2n1 [SRT1720, reference compound]",activation of SIRT1 towards mutant p53 peptide (p53-W),SIRT1 [1],activated
same,allosteric activation of SIRT1 towards wild-type p53 peptide,SIRT1 [1],did not respond
"CN(C)C(=O)Nc1cccc(-c2ccc(N(C)C)cc2)c1 [ATGLstatin, reference compound]",effects of β-adrenergic stimulation on PGC-1α activity in 18:1 loaded cells,"PGC-1α activity, MEFs; 30 μM ATGL inhibitor",blocked
"CCCCC/C=C\C/C=C\C/C=C\C/C=C\CCCC(=O)O [20:4, arachidonic acid]","binding curve, PLIN5",[5],Saturable binding curves
"Oc1ccc(/C=C/c2cc(O)cc(O)c2)cc1 [resveratrol, reference compound]",activation of SIRT1 towards mutant p53 peptide (p53-W),SIRT1 [1],activated
same,allosteric activation of SIRT1 towards wild-type p53 peptide,SIRT1 [1],did not respond
same,activation of PGC-1α in Sirt1 knockout cells rescued with GFP tagged human Sirt1,"PGC-1α activity, MEFs",restored
same,regulation of PGC-1α in Sirt1 knockout cells rescued with Sirt1-E230K mutant,"PGC-1α activity, MEFs; Sirt1 knockout MEFs + human Sirt1 E230K",did not restore
"CCCCCCCCCCCCCCCC(=O)O [16:0, palmitic acid]",stimulation of SIRT1 deacetylase activity,SIRT1 [1]; [10],unable to stimulate
same,"Kd, SIRT1",SIRT1 [2],No fatty acid binding was observed
same,"Ki, SIRT1",SIRT1 [3],not observed
same,shape of the CD spectrum of SIRT1,SIRT1 [4],did not alter
same,"binding curve, PLIN5",[5],Saturable binding curves
"CCCCCC/C=C\CCCCCCCC(=O)O [16:1, palmitoleic acid]",Km of SIRT1 towards the PGC-1α peptide,SIRT1 [1]; [10],lowering
same,SIRT1 catalytic efficiency (Kcat/Km) towards the PGC-1α peptide,SIRT1 [1]; [10],increase
same,Kd,SIRT1 [2],0.1 ± 0.003 µM
same,Ki,SIRT1 [3],12.5 ± 0.06 µM
same,α-helical content of SIRT1,SIRT1 [4],25.9%
same,Kd,[5],0.082 ± 0.012 µM
same,"binding curve, PLIN5",[5],Saturable binding curves
same,Kd,PLIN5-pM (S155E),0.023 ± 0.003 µM
same,increase in binding affinity of PLIN5-pM,PLIN5-pM (S155E),3.4 fold
same,Ki,PLIN5,9.9 ± 0.07 µM
same,"PGC-1α activity with cAMP, individual fatty acid loading","PGC-1α activity, MEFs",synergized with cAMP
"CCCCCCCCCCCCCCCCCC(=O)O [18:0, stearic acid]",stimulation of SIRT1 deacetylase activity,SIRT1 [1]; [10],unable to stimulate
same,"Kd, SIRT1",SIRT1 [2],No fatty acid binding was observed
same,"Ki, SIRT1",SIRT1 [3],not observed
same,shape of the CD spectrum of SIRT1,SIRT1 [4],did not alter
same,"binding curve, PLIN5",[5],Saturable binding curves
same,Ki,PLIN5,17.7 ± 0.04 µM
